Source: PubChem
HTR1E agonist: 5-HT1E (human) receptor agonism; P28566; CHO 5-HT1E Ga15 NFAT-bla reporter, FRET; 0% DMSO wells, 100% control agonist wells; activation, % at 6 µM; 65,000 compounds, 0.69% hits;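 active = activation above a set limit, the screen-wide mean activation plus 3 SD, cut at about 8.5% in these data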;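 note: 100% = positive control agonist at 1 µM giving full maximal response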
HTR1E antagonist: 5-HT1E (human) receptor antagonism. P28566. CHO 5-HT1E Ga15 NFAT-bla reporter, FRET, antagonist. inhibition, % at 6 µM. 65,000 compounds, 0.99% hits. AID 571;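 active = inhibition above a set limit, the mean inhibition across every tested compound plus 3 SD, cut at about 29% in these data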;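 note: signal is the 460 over 535 nm emission ratio of beta-lactamase substrate; 0% = agonist plus DMSO wells and 100% = wells without agonist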
S1P1 ag pot: agonists and agonism potentiators of human S1P1 receptor | activation, % at 9.5 µM | 56,000 compounds, 0.57% hits | S1P1 CRE-bla cells, forskolin, beta-lactamase FRET, potentiator mode; S1P1 agonist co-added at EC20, 2 nM; 100% = saturating reference agonist, 0% = basal | P21453;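 active = activation above a cutoff set at the mean activation of all tested compounds plus 3 SD, cut at about 54% in these data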;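 note: forskolin at 4 µM as EC80 and the EC20 agonist is SEW2871; 100% = SEW2871 at its EC100 plus forskolin at EC80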
5HT1a antag: 5-HT1a (human) receptor antagonism; P08908; CHO 5-HT1a Ga15 NFAT-bla reporter, antagonist mode; inhibition, % at 10 µM; 62,000 compounds, 0.68% hits; AID 612;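 active = inhibition above the mean of all tested compounds plus 3 SD, cut at about 43% in these data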;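 note: receptor stimulated by 5-CT agonist at 100 nM near EC80; beta-lactamase reporter measured by ratiometric fluorescence of a cleavable substrate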
Target sequence (P08908 whole entry, looked up): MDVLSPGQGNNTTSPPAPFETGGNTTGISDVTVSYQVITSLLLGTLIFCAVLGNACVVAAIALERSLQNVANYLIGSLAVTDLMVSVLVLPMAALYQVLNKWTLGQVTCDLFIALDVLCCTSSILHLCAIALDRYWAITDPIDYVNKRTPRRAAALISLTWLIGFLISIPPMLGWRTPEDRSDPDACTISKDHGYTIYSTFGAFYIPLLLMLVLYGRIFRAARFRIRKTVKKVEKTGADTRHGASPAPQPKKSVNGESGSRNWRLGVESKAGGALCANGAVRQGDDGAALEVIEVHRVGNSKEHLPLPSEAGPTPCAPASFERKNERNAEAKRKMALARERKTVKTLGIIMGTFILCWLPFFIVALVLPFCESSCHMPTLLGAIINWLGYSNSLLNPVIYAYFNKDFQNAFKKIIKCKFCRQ
S1P3 agonist: S1P3 (human) receptor agonism | S1P3 NFAT-BLA reporter cells, FRET ratio; relative to 1 µM S1P, basal subtracted | activation, % at 4.5 µM | 60,000 compounds, 0.1% hits;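 active = activation above the screen-wide mean plus 3 SD, cut at about 4.5% in these data, passing the limit was not always enough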
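Assay system: stable CHO line with human S1P3, Gα16, NFAT-BLA reporter; Detection: FRET β-lactamase substrate fluorescence, excitation 405 nm, 460/535 nm emission ratio, background-subtracted; Read-out: percent activation versus median 1 µM S1P response, basal-subtracted, per plate; Incubation: cells plated overnight, compound 4 h 37 °C, substrate 2 h RT.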
HTR1A agonist: agonists of human 5-HT1a serotonin receptor; CHO 5-HT1a Ga15 NFAT-bla reporter, FRET ratio; 0% basal, 100% maximal reference agonist; AID 567; 65,000 compounds, 0.56% hits; activation, % at 10 µM;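 active = activation above the screen-wide mean activation plus 3 SD, cut at about 19% in these data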;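 note: 0% = DMSO wells and 100% = 5-CT at EC100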
Active calls of the source: *; x = no result given. In the library only some 3% were active in any assay of this set; here they are far more common.

SMILES	HTR1E agonist	HTR1E antagonist	S1P1 ag pot	5HT1a antag	S1P3 agonist	HTR1A agonist
CCCCN(C)CCCNC(=O)CCn1nc(-c2ccccc2)ccc1=O	21.7*	5.5	-3.4	4.3	-1.3	-3.7
N=c1n(Cc2ccccc2)c2ccccc2n1CC(O)c1ccco1 (centres undefined)	-0.4	-0.4	-0.8	13.3	-0.1	-3.8
COc1cccc(Cn2c(N)c(C#N)c3nc4ccccc4nc32)c1OC	3.5	32.8*	-54.0	-11.2	2.2	7.7
c1cncc(-c2nc3cc(Cc4ccc5oc(-c6cccnc6)nc5c4)ccc3o2)c1	0.1	0.9	3.0	5.4	-0.8	0.4
Cc1nnc(NC(=O)c2cc3n(n2)C(C(F)(F)F)CC(C2CC2)N3)s1 (centres undefined)	-0.4	6.5	35.2	-3.0	-0.4	-0.3
O=C(CSCc1ccccc1)N1CCN(Cc2ccc3c(c2)OCO3)CC1	0.7	-7.5	-0.3	-9.0	0.0	1.1
Cc1noc(C)c1CSCC(=O)N1CCN(c2ccc(F)cc2)CC1	-0.2	1.6	5.7	1.9	-0.9	-6.1
Cc1c(C(=O)OCCOC(C)C)[nH]c2c1C(=O)CC(c1ccco1)C2 (centres undefined)	-1.0	81.1*	-12.4	62.8*	-1.5	-2.8
COC(=O)c1cccc(S(=O)(=O)N2CCN(c3nc4ccccc4s3)CC2)c1	0.8	0.1	4.5	-4.3	-1.6	-0.4
CC(=O)C1=C(C)Nc2ncnn2C1c1ccccc1OCc1ccccc1 (centres undefined)	-0.4	-2.5	-23.9	-1.5	-0.2	-2.2
COc1ccc(N2CCN(C(c3cccc(OC)c3OC)c3nnnn3C3CCCC3)CC2)cc1 (centres undefined)	0.1	4.2	0.3	43.6*	0.0	-0.5
COc1ccc(N(CC(=O)NCc2cccs2)S(=O)(=O)c2cccnc2)cc1	0.5	1.4	-10.7	-1.6	-0.9	-2.3
CCc1ccc(S(=O)(=O)NCc2cn3ccsc3n2)s1	22.2*	-1.6	-30.4	4.7	0.4	-2.5
Cc1cc(NC(=O)C2CCCC2)nc2c1c(=O)oc1ccccc12	-1.4	-2.0	x	-19.8	x	4.0
CCOc1ccc(-n2c(Cc3ccccc3)nnc2SCc2c(C)noc2C)cc1	-0.7	0.7	-11.3	-4.0	-1.0	-0.5
Clc1ccccc1OCCCCN1CCCC1	14.7*	4.3	-29.6	16.8	-1.4	-0.6
Cc1cccc(N2C(=O)c3cccc4c(N(C)CCO)ccc(c34)C2=O)c1	-0.5	14.2	-11.5	12.0	0.1	-0.6
NC/C(=N\O)c1ccc(Cl)cc1Cl	13.2*	1.2	-7.1	-15.4	-0.1	-1.8
CCCSc1nc(N)c(C#N)c(-c2ccc(C)cc2)c1C#N	-0.4	1.5	7.8	-22.7	-1.1	1.1
O=C(Nc1cccc2cccnc12)c1cccnc1	-1.8	3.0	x	3.7	-0.3	39.2*
O=C(NC1CCCCCCC1)c1ccc2c(c1)N(Cc1ccc(F)cc1)C(=O)CS2=O (centres undefined)	2.2	-14.7	x	-13.7	x	1.3
CCOC(=O)N1CCC(N2Cc3cccc(C(=O)N4CC(C)CC(C)C4)c3C2=O)CC1 (centres undefined)	0.5	-3.3	15.4	2.8	0.3	-0.3
Cn1c(Cn2c(=O)sc3ccccc32)nnc1SCC(=O)NCc1ccc(F)cc1	0.2	-23.5	-5.7	-11.4	0.4	40.2*
CC(C)(C)c1cccc(/C=N/O)c1O	0.5	29.9*	-20.4	x	-2.4	2.1
COc1ccccc1C1CC(=O)Nc2cc3c(cc21)OCCO3 (centres undefined)	-0.6	46.9*	-0.8	26.9	-1.0	-0.2
Cc1c(C(=O)OC2CCCC2)[nH]c2c1C(=O)CC(c1ccco1)C2 (centres undefined)	-0.9	84.8*	33.6	61.8*	-1.1	0.2
CCOc1ccc(C(C)=O)cc1N1C(=O)C2C3C=CC(C3)C2C1=O (centres undefined)	-0.4	7.9	-7.7	1.0	-0.3	-4.3
CC1(C)CC(=O)C(/C=N/n2cnc3ccccc3c2=O)=C(O)C1	-0.6	4.2	12.1	4.0	-0.4	-1.3
CC(C)[C@H](NC(=O)OC(C)(C)C)c1nnc(S(=O)(=O)Cc2c(F)cccc2Cl)o1	1.2	67.3*	17.8	78.7*	-0.9	5.3
